# Assay results from ChEMBL document CHEMBL4689842, “EUbOPEN Chemogenomics Library wave 1” (2021).
# Tested on: HEK-293T
# Assay: Multiplex assay against HEK293T;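 on Population Tubulin-Different-Phenotype (%): share of the cells with healthy nuclei that show this phenotype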
# Assay type: toxicity, cell-based
# Conditions: human
# Method in brief: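 Cells stained live at seeding with Hoechst33342, BioTracker Green Microtubule Cytoskeleton Dye, MitoTracker Red and Annexin V Alexa Fluor 680 were imaged on a CQ1 microscope at 37°C and 5% CO2 after compound addition. Their classification by CellPathfinder machine-learning gating ran from Hoechst high-intensity objects versus normal cells, to healthy, pyknosed or fragmented nuclei among normal cells, to mitotic or apoptotic among pyknosed cells. Tubulin, mitochondrial-mass and membrane-permeability phenotypes are per cents of healthy-nucleus cells.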
# [1] = 12 h, 1 µM, compound concentration 1 uM, replicate 1
# [2] = 12 h, 1 µM, compound concentration 1 uM, replicate 2
# [3] = 12 h, 10 µM, compound concentration 10 uM, replicate 1
# [4] = 12 h, 10 µM, compound concentration 10 uM, replicate 2
# [5] = 24 h, 1 µM, compound concentration 1 uM, replicate 1
# [6] = 24 h, 1 µM, compound concentration 1 uM, replicate 2
# [7] = 24 h, 10 µM, compound concentration 10 uM, replicate 1
# [8] = 24 h, 10 µM, compound concentration 10 uM, replicate 2
# [9] = 48 h, 1 µM, compound concentration 1 uM, replicate 1
# [10] = 48 h, 1 µM, compound concentration 1 uM, replicate 2
# [11] = 48 h, 10 µM, compound concentration 10 uM, replicate 1
# [12] = 48 h, 10 µM, compound concentration 10 uM, replicate 2
compound,measurement,setting,value
CC(C)NCC(O)COc1ccc(CCOCC2CC2)cc1.Cl (stereo not given) [BETAXOLOL HYDROCHLORIDE],Population Apoptotic (%),[1],43%
same,Population Fragmented Nuclei (%),[1],7%
same,Population Healthy Nuclei (%),[1],49%
same,Population Hoechst High Intensity Objects (%),[1],10%
same,Population Membrane Permeable-Phenotype (%),[1],3%
same,Population Mitochondria Different-Phenotype (%),[1],82%
same,Population Mitotic Cells (%),[1],56%
same,Population Normal (%),[1],89%
same,Population Pyknosed Nuclei (%),[1],43%
same,Population Tubulin-Different-Phenotype (%),[1],56%
same,Total Cell Count,[1],343
same,Population Apoptotic (%),[2],12%
same,Population Fragmented Nuclei (%),[2],6%
same,Population Healthy Nuclei (%),[2],43%
same,Population Hoechst High Intensity Objects (%),[2],1%
same,Population Membrane Permeable-Phenotype (%),[2],8%
same,Population Mitochondria Different-Phenotype (%),[2],14%
same,Population Mitotic Cells (%),[2],87%
same,Population Normal (%),[2],98%
same,Population Pyknosed Nuclei (%),[2],50%
same,Population Tubulin-Different-Phenotype (%),[2],19%
same,Total Cell Count,[2],227
same,Population Apoptotic (%),[3],55%
same,Population Fragmented Nuclei (%),[3],9%
same,Population Hoechst High Intensity Objects (%),[3],13%
same,Population Membrane Permeable-Phenotype (%),[3],1%
same,Population Mitochondria Different-Phenotype (%),[3],100%
same,Population Mitotic Cells (%),[3],44%
same,Population Normal (%),[3],86%
same,Population Pyknosed Nuclei (%),[3],59%
same,Population Tubulin-Different-Phenotype (%),[3],95%
same,Total Cell Count,[3],247
same,Population Apoptotic (%),[4],36%
same,Population Fragmented Nuclei (%),[4],3%
same,Population Healthy Nuclei (%),[4],30%
same,Population Hoechst High Intensity Objects (%),[4],2%
same,Population Membrane Permeable-Phenotype (%),[4],6%
same,Population Mitochondria Different-Phenotype (%),[4],71%
same,Population Mitotic Cells (%),[4],63%
same,Population Normal (%),[4],97%
same,Population Pyknosed Nuclei (%),[4],65%
same,Population Tubulin-Different-Phenotype (%),[4],77%
same,Total Cell Count,[4],259
same,Population Apoptotic (%),[5],45%
same,Population Fragmented Nuclei (%),[5],6%
same,Population Healthy Nuclei (%),[5],60%
same,Population Hoechst High Intensity Objects (%),[5],7%
same,Population Membrane Permeable-Phenotype (%),[5],2%
same,Population Mitochondria Different-Phenotype (%),[5],65%
same,Population Mitotic Cells (%),[5],54%
same,Population Normal (%),[5],92%
same,Population Pyknosed Nuclei (%),[5],33%
same,Population Tubulin-Different-Phenotype (%),[5],37%
same,Total Cell Count,[5],403
same,Population Apoptotic (%),[6],10%
same,Population Healthy Nuclei (%),[6],64%
same,Population Hoechst High Intensity Objects (%),[6],1%
same,Population Membrane Permeable-Phenotype (%),[6],7%
same,Population Mitochondria Different-Phenotype (%),[6],22%
same,Population Mitotic Cells (%),[6],89%
same,Population Normal (%),[6],98%
same,Population Pyknosed Nuclei (%),[6],29%
same,Population Tubulin-Different-Phenotype (%),[6],32%
same,Total Cell Count,[6],314
same,Population Apoptotic (%),[7],69%
same,Population Fragmented Nuclei (%),[7],11%
same,Population Healthy Nuclei (%),[7],32%
same,Population Hoechst High Intensity Objects (%),[7],15%
same,Population Membrane Permeable-Phenotype (%),[7],4%
same,Population Mitochondria Different-Phenotype (%),[7],98%
same,Population Mitotic Cells (%),[7],30%
same,Population Normal (%),[7],84%
same,Population Pyknosed Nuclei (%),[7],55%
same,Population Tubulin-Different-Phenotype (%),[7],80%
same,Total Cell Count,[7],258
same,Population Apoptotic (%),[8],47%
same,Population Fragmented Nuclei (%),[8],2%
same,Population Healthy Nuclei (%),[8],50%
same,Population Hoechst High Intensity Objects (%),[8],5%
same,Population Membrane Permeable-Phenotype (%),[8],3%
same,Population Mitochondria Different-Phenotype (%),[8],80%
same,Population Mitotic Cells (%),[8],52%
same,Population Normal (%),[8],94%
same,Population Pyknosed Nuclei (%),[8],46%
same,Population Tubulin-Different-Phenotype (%),[8],82%
same,Total Cell Count,[8],321
same,Population Apoptotic (%),[9],28%
same,Population Fragmented Nuclei (%),[9],8%
same,Population Healthy Nuclei (%),[9],79%
same,Population Hoechst High Intensity Objects (%),[9],5%
same,Population Membrane Permeable-Phenotype (%),[9],1%
same,Population Mitochondria Different-Phenotype (%),[9],28%
same,Population Mitotic Cells (%),[9],71%
same,Population Normal (%),[9],94%
same,Population Pyknosed Nuclei (%),[9],12%
same,Population Tubulin-Different-Phenotype (%),[9],31%
same,Total Cell Count,[9],701
same,Population Apoptotic (%),[10],11%
same,Population Fragmented Nuclei (%),[10],6%
same,Population Healthy Nuclei (%),[10],81%
same,Population Hoechst High Intensity Objects (%),[10],3%
same,Population Membrane Permeable-Phenotype (%),[10],4%
same,Population Mitochondria Different-Phenotype (%),[10],6%
same,Population Mitotic Cells (%),[10],88%
same,Population Normal (%),[10],97%
same,Population Pyknosed Nuclei (%),[10],11%
same,Population Tubulin-Different-Phenotype (%),[10],22%
same,Total Cell Count,[10],601
same,Population Apoptotic (%),[11],67%
same,Population Fragmented Nuclei (%),[11],14%
same,Population Healthy Nuclei (%),[11],48%
same,Population Hoechst High Intensity Objects (%),[11],14%
same,Population Membrane Permeable-Phenotype (%),[11],0%
same,Population Mitochondria Different-Phenotype (%),[11],84%
same,Population Mitotic Cells (%),[11],32%
same,Population Normal (%),[11],85%
same,Population Pyknosed Nuclei (%),[11],36%
same,Population Tubulin-Different-Phenotype (%),[11],61%
same,Total Cell Count,[11],288
same,Population Apoptotic (%),[12],40%
same,Population Fragmented Nuclei (%),[12],4%
same,Population Healthy Nuclei (%),[12],72%
same,Population Hoechst High Intensity Objects (%),[12],4%
same,Population Membrane Permeable-Phenotype (%),[12],1%
same,Population Mitochondria Different-Phenotype (%),[12],63%
same,Population Mitotic Cells (%),[12],59%
same,Population Normal (%),[12],95%
same,Population Pyknosed Nuclei (%),[12],23%
same,Population Tubulin-Different-Phenotype (%),[12],77%
same,Total Cell Count,[12],435
